Here are results for 5 compounds from ChEMBL document CHEMBL1124898, “Novel agents effective against solid tumors: the diarylsulfonylureas. Synthesis, activities, and analysis of quantitative structure-activity relationships” (J Med Chem, 1990).

≈ marks a conversion by molar mass, not a printed value. Some results are limits rather than exact numbers.

Data set [1] is described as follows: Antitumor activity in vivo against the 6C3HED lymphosarcoma dosed for 10 days at 300 mg/kg (ip dosing daily for 8 days). Type of data set: functional. The note with it: Mus musculus, route intraperitoneal. In short, it runs like this: (§1)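 Tumor fragments (about 1–2 mm) implanted sc via trochar into a subaxillary site of syngeneic mice (C3H, C57BL/6, Balb/C or DBA/2) or Holtz rats. Groups were 7–10 randomized animals. Compound was suspended in 2.5% Emulphor in 0.9% saline and given orally by gavage or ip, usually from the day after implantation. Tumor volume versus untreated controls was measured one day after the final dose and reported as % inhibition. Scoring bands: +++ 95–100%, ++ 80–94%.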

In data set [2] the test system is CCRF-CEM. Briefly: Concentration required to inhibit growth of CCRF-CEM cells in culture for 72 hr to 50% of control growth. Type of data set: functional, cell-based. Conditions: Homo sapiens.
A short description of data set [3]: Antitumor activity in vivo against the 6C3HED lymphosarcoma, dosed for 8 days at 300 mg/kg. The note with it: Mus musculus, 192 h.
Data set [4] has as its system Colon 26. The experiment in a line: Antitumor activity in vivo expressed as percent of inhibition in C-26-colon carcinoma cell line. Type of data set: functional, Mus musculus. In short, it runs like this:
as §1

Data set [5] is described as follows: Tested on CA-755 mammary adenocarcinoma and percent inhibition was determined at 100 mg/kg dosage administered for 10 days intraperitoneally. The note with it: Mus musculus, CA-755, ip, 240 h, route intraperitoneal. Format: functional. The procedure, abridged:
as §1

Data set [6] is described as follows: Tested on 6C3HED lymphosarcoma and percent inhibition was determined at 200 mg/kg dosage administered for 8 days intraperitoneally. The note with it: Mus musculus, po, 192 h, in the assay text read “orally” for “intraperitoneally”. Type of data set: functional. The procedure, abridged: as §1
Data set [7] is described as follows: Tested on 6C3HED lymphosarcoma and percent inhibition was determined at 50 mg/kg dosage administered for 8 days intraperitoneally. Type of data set: functional. Conditions: Mus musculus, po, 192 h, in the assay text read “orally” for “intraperitoneally”. The procedure, abridged:
as §1

A short description of data set [8]: Tested on CA-755 mammary adenocarcinoma and percent inhibition was determined at 50 mg/kg dosage administered for 10 days intraperitoneally. Format: functional. The note with it: Mus musculus, CA-755, ip, 240 h, route intraperitoneal. The procedure, abridged:
as §1

Data set [9] is described as follows: Tested on X-5563 multiple myeloma and number of drug related deaths/total animals in treatment group was determined at 100 mg/kg dosage administered for 10 days intraperitoneally; 1/7. The note with it: mouse, in vivo, ip, 240 h. Type of data set: ADME, organism-based. On the set-up: dose 100 mg/kg, route intraperitoneal.
For data set [10], the system named is M-5 (Mus musculus). The experiment in a line: Antitumor activity in vivo expressed as percent of inhibition in M-5-ovarian carcinoma cell line.
The nature of data set [11]: Antitumor activity in vivo against the 6C3HED lymphosarcoma dosed for 8 days at 200 mg/kg. The note with it: Mus musculus, 192 h.
Data set [12] deals with CA-755. Briefly: Antitumor activity in vivo expressed as percent of inhibition in CA-755-mammary adenocarcinoma tumor cell line. Type of data set: functional, Mus musculus. The procedure, abridged: as §1
A short description of data set [13]: Tested on 6 C3 HED lymphosarcoma and number of drug related deaths/total animals in treatment group was determined at 100 mg/kg dosage administered for 8 days intraperitoneally; 0/10. Type of data set: ADME, organism-based. On the set-up: dose 100 mg/kg, route intraperitoneal. The note with it: mouse, in vivo, ip, 192 h.
For data set [14], the system named is P1534J. Briefly: Antitumor activity in vivo expressed as percent of inhibition in P1534J-lymphatic leukemia cell line. Format: functional, Mus musculus.
Data set [15] is described as follows: Tested on 6C3HED lymphosarcoma and percent inhibition was determined at 200 mg/kg dosage administered for 10 days intraperitoneally. Format: functional. Conditions: Mus musculus, ip, 240 h, route intraperitoneal. The procedure, abridged:
as §1

Data set [16] relates to B16. Briefly: Antitumor activity in vivo and the activity was determined as percent increase in life span determined against B-16-melanoma (ascites) cell lines. Type of data set: functional, Mus musculus. In short, it runs like this:
(§2)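 The ascites tumor inoculum of 1 × 10^6 cells was given ip to DBA/2 mice, and treatment started the next day. Compound was suspended in 2.5% Emulphor in 0.9% saline. Groups had 7–10 animals. %ILS = (MDD treated − MDD control)/MDD control × 100. Deaths before the control median day of death were counted as toxic. Values are optimal from at least two experiments.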

The nature of data set [17]: Tested on X-5563 multiple myeloma and percent inhibition was determined at 100 mg/kg dosage administered for 10 days intraperitoneally. Type of data set: functional. Conditions: Mus musculus, X5563, ip, 240 h, route intraperitoneal. In short, it runs like this:
as §1

Data set [18] can be described thus: Tested on 6C3HED lymphosarcoma and percent inhibition was determined at 100 mg/kg dosage administered for 8 days intraperitoneally. Type of data set: functional. The note with it: Mus musculus, ip, 192 h, route intraperitoneal. In short, it runs like this: as §1
Data set [19] relates to X5563. The experiment in a line: Antitumor activity in vivo expressed as percent of inhibition in X5563-plasma cell myeloma cell line. Type of data set: functional, Mus musculus. In short, it runs like this: as §1
The subject of data set [20] is Lewis lung carcinoma cell line. The experiment in a line: Antitumor activity in vivo expressed as percent of inhibition in Lewis-lung carcinoma cell line. Type of data set: functional, Mus musculus. The procedure, abridged: as §1
In data set [21] the test system is 6C3HED. Briefly: Antitumor activity in vivo expressed as percent of inhibition in 6C3HED-lymphosarcoma tumor cell line. Type of data set: functional, Mus musculus. In short, it runs like this: as §1
Data set [22] can be described thus: Tested on X-5563 multiple myeloma and percent inhibition was determined at 150 mg/kg dosage administered for 10 days intraperitoneally. Format: functional. The note with it: Mus musculus, X5563, po, 240 h; in the assay text read “orally” for “intraperitoneally”. The procedure, abridged:
as §1

Data set [23] is described as follows: Tested on CA-755 mammary adenocarcinoma and percent inhibition was determined at 150 mg/kg dosage administered for 10 days intraperitoneally. The note with it: Mus musculus, CA-755, po, 240 h; in the assay text read “orally” for “intraperitoneally”. Format: functional. In short, it runs like this:
as §1

Data set [24] relates to YOSHIDA. Briefly: Antitumor activity in vivo expressed as percent of inhibition in Yoshida-sarcoma (rat) cell line. Type of data set: functional. In short, it runs like this: as §1
The nature of data set [25]: Tested on 6 C3 HED lymphosarcoma and number of drug related deaths/total animals in treatment group was determined at 50 mg/kg dosage administered for 8 days perorally; 3/10. Format: ADME, organism-based. On the set-up: dose 50 mg/kg, route oral. Conditions: mouse, in vivo, po, 192 h.
The subject of data set [26] is L1210. Briefly: Antitumor activity in vivo and the activity was determined as percent increase in life span determined against L1210V-lymphocytic leukemia tumor cell lines. Format: functional, Mus musculus. In short, it runs like this: as §2
Data set [27] is described as follows: Tested on 6 C3 HED lymphosarcoma and number of drug related deaths/total animals in treatment group was determined at 200 mg/kg dosage administered for 8 days perorally; 1/10. Format: ADME, organism-based. On the set-up: dose 200 mg/kg, route oral. Conditions: mouse, in vivo, po, 192 h.
The test system of data set [28] is P388. Briefly: Antitumor activity in vivo and the activity was determined as percent increase in life span determined against P388-lymphocytic leukemia tumor cell lines. Format: functional, Mus musculus. The procedure, abridged: as §2
Data set [29] has as its system B16. The experiment in a line: Antitumor activity in vivo expressed as percent of inhibition in B-16-melanoma (solid) cell line. Type of data set: functional, Mus musculus. In short, it runs like this: as §1
Data set [30] deals with C3H. Briefly: Antitumor activity in vivo expressed as percent of inhibition in C3H-mammary adenocarcinoma cell line. Type of data set: functional, Mus musculus. In short, it runs like this:
as §1

Data set [31] can be described thus: Tested on X-5563 multiple myeloma and number of drug related deaths/total animals in treatment group was determined at 150 mg/kg dosage administered for 10 days orally; 3/10. The note with it: mouse, in vivo, po, 240 h.
A short description of data set [32]: Tested on 6 C3 HED lymphosarcoma and number of drug related deaths/total animals in treatment group was determined at 200 mg/kg dosage administered for 10 days intraperitoneally; 1/10. Format: ADME, organism-based. On the set-up: dose 200 mg/kg, route intraperitoneal. Conditions: mouse, in vivo, ip, 240 h.
A short description of data set [33]: Antitumor activity in vivo against the 6C3HED lymphosarcoma dosed for 10 days at 275 mg/kg. Format: functional. Conditions: Mus musculus, 192 h, in the assay text read “8 days” for “10 days”. In short, it runs like this:
as §1

Data set [34] is described as follows: Antitumor activity in vivo against the 6C3HED lymphosarcoma dosed for 10 days at 225 mg/kg. Type of data set: functional. Conditions: Mus musculus, 192 h, in the assay text read “8 days” for “10 days”. In short, it runs like this:
as §1

The nature of data set [35]: Antitumor activity in vivo against the 6C3HED lymphosarcoma dosed for 8 days at 100 mg/kg. Conditions: Mus musculus, 192 h.

On to `Cc1ccc(S(=O)(=O)/N=C(\S)Nc2ccc(Cl)cc2)cc1`, for which the inhibition in vivo at 300 mg/kg in data set [1] is 45%; in [3], 35%. The compound also displayed an IC50 in data set [2] of 12.9 µg/mL (≈ 37.8 µM).
For `Cc1ccc(S(=O)(=O)NC(=O)Nc2ccc(C(F)(F)F)cc2)cc1`, the Inhibition is reported as 94% in data set [4]; 94% in data set [10]; 94% in data set [12]; 100% in data set [14]; 79% in [19]; 79% in data set [20]. Also, the Inhibition in data set [21] is 100%; in data set [24], 94%; in data set [29] it was less than 60%; in data set [30], 94%. Besides, the inhibition in vivo at 100 mg/kg stood at 13% in data set [5], 64% in data set [17] and 81% in data set [18]. Besides, the figures for the inhibition in vivo at 200 mg/kg in data set [6], in data set [11] and in data set [15] were 100%, 100% and 49%, respectively. Also, the values for the inhibition in vivo at 50 mg/kg in data set [7] and in data set [8] were 84% and 87%, respectively. Moreover, the Toxic/total in data set [9] came to 1; in data set [13], 0; in data set [25], 3; in [27] it was 1; in [31] it was 3; in [32] it was 1. For the same compound, the Increase in life-span in data set [16], in data set [26] and in data set [28] was less than 50% each time. In addition, the IC50 in data set [2] was 5.3 µg/mL (≈ 14.8 µM). The inhibition in vivo at 150 mg/kg in data set [22] came to 77%; in [23] it was 94%.
In [33], `Cc1ccc(S(=O)(=O)NC(=O)Nc2ccccc2)cc1` had an inhibition in vivo at 275 mg/kg of 44%. The compound also yielded an IC50 in data set [2] greater than 20 µg/mL.
Take `O=C(Nc1ccccc1)NS(=O)(=O)c1ccccc1`: the IC50 in data set [2] was greater than 20 µg/mL. In addition, at 225 mg/kg the inhibition in vivo in data set [34] was 35%.
In the case of `O=C(Nc1ccc(Cl)cc1)NS(=O)(=O)c1ccc(Cl)cc1`, at 100 mg/kg the inhibition in vivo in data set [35] was 100%. In [2], it took 19.3 µg/mL (≈ 55.9 µM) to reach half-maximal inhibition (IC50).
